This is a sample that favours compounds with a hit; in the whole collection about 4.6% have one here.
GPR7 antagonist: blocks human GPR7 receptor signaling. GPR7-expressing cells, fluorescence antagonist assay. AID 1861. inhibition, % at 4.4 µM. 290,000 compounds, 1.1% hits; in the data active = inhibition above about 16%, passing the limit was not always enough;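 also: cells stimulated with the agonist NPW; 0% = agonist with vehicle and 100% = vehicle without agonist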
Target sequence (P48145 whole entry, looked up): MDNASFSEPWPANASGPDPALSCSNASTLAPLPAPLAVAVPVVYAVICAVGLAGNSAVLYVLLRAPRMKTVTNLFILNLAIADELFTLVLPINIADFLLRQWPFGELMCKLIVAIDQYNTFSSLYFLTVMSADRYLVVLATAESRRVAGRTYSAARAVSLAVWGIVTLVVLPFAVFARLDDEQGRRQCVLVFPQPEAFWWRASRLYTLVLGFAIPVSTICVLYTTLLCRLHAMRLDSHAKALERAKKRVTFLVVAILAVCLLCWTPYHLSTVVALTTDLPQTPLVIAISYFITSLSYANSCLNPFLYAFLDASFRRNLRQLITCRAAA
CHO parental Ca: counter-screen: ATP calcium response change in parental CHO cells; parental CHO-K1, ATP-induced calcium, Fluo-8 fluorescence; inhibition, % at 5.6 µM; 330,000 compounds, 0.63% hits;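 active = inhibition above that plate's mean sample inhibition plus 3 SD, cut at about 26% in these data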;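 also: 0% = ATP-challenged DMSO wells and 100% = DMSO wells without ATP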
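Assay system: untransfected parental CHO cell line. Also added: ATP agonist challenge. Dosing: one dose, 5.6 µM nominal. Measured by: Fluo-8 fluorescence. Read-out: % inhibition. Benchmarks: ATP wells versus no-ATP DMSO wells. Repeats: no replicates.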
TAAR1 antag: antagonists of human TAAR1 | inhibition, % at 3 µM | CHO RD-HGA16 TAAR1, Fluo-8 calcium fluorescence, antagonist | Q96RJ0 | 360,000 compounds, 1.5% hits | AID 624466;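 active = inhibition above a per-plate cutoff, the mean inhibition of test compounds on that plate plus 3 SD, cut at about 49% in these data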;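 also: 0% = DMSO plus EC80 beta-PEA response and 100% = DMSO alone without agonist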
Target sequence (Q96RJ0 whole entry, looked up): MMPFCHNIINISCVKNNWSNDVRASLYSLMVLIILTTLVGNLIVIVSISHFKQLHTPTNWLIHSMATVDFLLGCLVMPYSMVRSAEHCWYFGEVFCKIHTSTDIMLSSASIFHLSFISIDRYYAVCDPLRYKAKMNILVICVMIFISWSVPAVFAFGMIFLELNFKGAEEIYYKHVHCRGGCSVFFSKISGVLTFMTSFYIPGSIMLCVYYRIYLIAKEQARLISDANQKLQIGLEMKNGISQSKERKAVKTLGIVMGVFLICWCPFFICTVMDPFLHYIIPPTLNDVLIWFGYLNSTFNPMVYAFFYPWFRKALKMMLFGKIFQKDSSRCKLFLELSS
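System: RD-HGA16 CHO cells with stable hTAAR1 and Gα16 | Probe or stimulus: EC80 β-phenethylamine stimulus | Dosing: 3 µM, single point | Times: Dye loading 75 min at 37 °C, then 30 min room temperature | Measured by: Fluo-8 calcium-sensitive fluorescence | Read-out basis: % inhibition of agonist calcium response | Replicates: n of 1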
TAAR1 ag: human TAAR1 agonism; CHO RD-HGA16 TAAR1, Fluo-8 calcium fluorescence; vehicle wells 0%, saturating PEA agonist 100%; activation, % at 3 µM; 360,000 compounds, 0.99% hits;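 active = activation above the mean activation of all test compounds in the run plus 3 SD, cut at about 38% in these data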
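Assay system: CHO-derived RD-HGA16 cells with stable Gα16 and human TAAR1; timing: 17-24 h seeding, 75 min 37 °C dye, 30 min RT; read-out: % activation from peak over basal fluorescence ratio, DMSO-to-PEA scaled; measured by: kinetic Fluo-8 calcium fluorescence; benchmarks: low control DMSO, high control PEA (EC100); doses: 3 µM single concentration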
OX1R antag-1: blocks the human orexin 1 receptor. O43613. OX1R-expressing cells, FRET antagonist read-out. inhibition, % at 6.6 µM. 330,000 compounds, 1.8% hits. AID 485270; in the data active = inhibition mostly above about 38%, no sharp cut-off; inactive = mostly below about 40%;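 also: 0% = agonist challenge alone and 100% = reference antagonist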
OX1R antag-2: human HCRTR1 antagonism | CHO/OX1R cells, Fluo-8 calcium fluorescence, orexin A | inhibition, % at 5 µM | 330,000 compounds, 0.43% hits | AID 434989;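 active = inhibition above its plate's threshold, mean inhibition of all tested compounds on the plate plus 3 SD, cut at about 37% in these data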;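 also: 0% = orexin A challenge wells and 100% = SB-334867-A antagonist wells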
An asterisk follows results filed as active; . = not tested or not shown.

SMILES	GPR7 antagonist	CHO parental Ca	TAAR1 antag	TAAR1 ag	OX1R antag-1	OX1R antag-2
C=CS(=O)(=O)N[C@@H](CSSC[C@H](NS(=O)(=O)C=C)C(=O)OC)C(=O)OC	.	.	-11	1	.	.
C=CC[C@@H](Cc1ccc(F)cc1)C(=O)OC[C@@H]1CCCN1C(=O)[C@H](CC=C)CC(=O)N[C@H](CO)Cc1ccccc1	.	34	2	12	64*	101*
O=C(Nc1ccc2cn[nH]c2c1)c1c(Cl)cccc1Cl	5	-6	1	1	10	8
CCOc1ccc(-n2c(=S)sc3c(=O)[nH]c(SCC(=O)C(C)(C)C)nc32)cc1	-7	-8	4	14	48*	1
COc1ccc(NC(=O)CSCC(=O)Nc2ccccc2N2CCCCC2)cc1	.	-30	25	4	36*	-8
O=C(CN1C2CCCC1CC(NC(=O)c1ccccc1)C2)Nc1ccccc1C(F)(F)F (stereo unspecified)	-5	-12	-10	-2	68*	-10
COC(=O)c1ccc(N2C(=O)CC(N3CCOCC3)C2=O)cc1 (stereo unspecified)	-3	6	8	-2	14	-13
C[C@@H]1CN([C@@H](C)CO)C(=O)CCCn2cc(nn2)CO[C@H]1CN(C)C(=O)C1CCCCC1	.	.	-7	3	.	.
O=C(NNC(=S)Nc1ccccc1)c1cc(-c2cccnc2)nc2ccccc12	-16	-24	21	7	25	-34
Cc1ccc(Nc2nc(-c3cccnc3)cs2)cc1C	-13	-32	-7	3	58*	-39
CCN(CC)S(=O)(=O)c1ccc(-c2ccc(S(=O)(=O)N(CC)CC)cc2)cc1	2	41*	35	6	24	19
Cc1nc2cc(-c3cccc(F)c3)nn2c(C)c1CCC(=O)NC(C)c1ccc2c(c1)OCCO2 (stereo unspecified)	-9	-25	20	-1	49*	9
CC1=CC(C)(C)N(S(=O)(=O)c2ccc(F)cc2)c2ccccc21	-3	-17	-10	4	29	-14
Cc1cccc(/C=C/c2nc3ccccc3c(=O)[nH]2)c1	0	-14	2	1	69*	-18
COc1ccc(NC(=O)Nc2cccc(C(F)(F)F)c2)cn1	-6	41*	0	11	21	47*
CC1=C(C(=O)Nc2ccc(C(=O)NCCCN3CCCCC3C)cc2)SCCO1 (stereo unspecified)	.	.	2	2	.	.
O=C(CCC(=O)c1ccc(Br)cc1)Nc1cccc(C(F)(F)F)c1	-1	-9	6	9	14	-23
CCCC(=O)Nc1ccc(-c2csc(N/N=C\c3ccncc3)n2)cc1	5	-13	60*	15	3	-15
OC(COCc1ccccc1)CN1CCc2ccccc2C1 (stereo unspecified)	1	-9	-25	25	13	-12
COc1ccc(CN(C)C(=O)C(Cc2ccccc2)NC(=O)c2ccccc2)cc1F (stereo unspecified)	.	.	73*	14	.	.
Cc1ccc(Cl)cc1N1CCN(S(C)(=O)=O)CC1	14	-7	0	0	6	-21
COc1cccc(-c2nn(C)c3sc(C(=O)NCc4ccc(C)o4)cc23)c1	-14	-22	11	7	72*	-25
CCC1CCC2(CC1)NC(=O)N(CC(=O)NCc1ccccc1Cl)C2=O (stereo unspecified)	.	-27	-1	-1	10	-28
O=C(CSc1n[nH]c(-c2ccncc2)n1)Nc1ccc(Cl)cc1	1	-11	15	26	10	-20
O=C1C2C3c4ccccc4C(c4ccccc43)[C@@H]2C(=O)N1c1cccnc1 (stereo partly specified)	3	-18	50*	9	25	-11
SMILES	GPR7 antagonist	CHO parental Ca	TAAR1 antag	TAAR1 ag	OX1R antag-1	OX1R antag-2
CN(CC(=O)N1CCCCC1)S(=O)(=O)c1cccc2nsnc12	3	-7	-12	1	55*	-9
Cc1ccc(CCNC(=O)c2nc(CS(=O)(=O)c3ccc(Cl)cc3)no2)cc1	1	0	57*	5	12	-4
CCN(C[C@H]1N[C@@](CC)(C(=O)OC)[C@H]2C(=O)N(Cc3ccccc3)C(=O)[C@@H]12)C(=O)c1ccc(C)cc1	.	-19	50*	11	9	-14
CCC1(CC)NC(=O)N(CC(=O)OCC(=O)Nc2ccccc2OC(F)F)C1=O	.	2	9	1	5	-8
CCC(C)NC(=O)COC(=O)c1cc([N+](=O)[O-])ccc1Sc1nc(C)cs1 (stereo unspecified)	-2	-15	17	-2	54*	-19
Cc1cccc(NS(=O)(=O)c2cc(C(=O)N3CCc4ccccc4C3)ccc2Cl)c1C	19	-2	56*	10	9	16
CCOC(=O)c1ccc(NC(=O)CN(c2ccc(C)cc2)S(=O)(=O)c2c(C)n[nH]c2C)cc1	12	9	52*	34	1	19
CCOC(=O)[C@@H](C)NS(=O)(=O)N(Cc1ccccc1)[C@H](C(=O)OC)C(C)C	.	-15	7	2	10	-10
Cc1ccc(S(=O)(=O)NCC2CCN(C(=O)C(=O)c3cc4ccccc4o3)CC2)cc1	.	.	-21	0	.	.
CC1CCN(C(=O)CN(c2ccccc2)S(=O)(=O)N(C)C)CC1	21*	-24	18	6	13	-31
COc1cccc(N2CCN(c3ncnc4c3[nH]c3ccccc34)CC2C)c1 (stereo unspecified)	-1	89*	89*	16	112*	91*
Cc1cccc(CCNS(=O)(=O)c2ccc3c(c2)n(C)c(=O)c(=O)n3C)c1	-13	-18	-13	39*	5	-17
COc1ccc(NC(=O)c2cc3c(=O)n(C)c4ccccc4c3s2)cc1OC	-9	-8	-7	7	54*	-12
COC(=O)c1ccccc1NC(=O)COc1ccccc1	-16	-25	4	23	41*	-5
Cc1ccc2cc(C)c3nnc(SCC(=O)c4cccs4)n3c2c1C	-9	-16	12	4	45*	-10
COc1ccc(C2C3=C(Nc4ncnn42)c2ccccc2CCC3)cc1 (stereo unspecified)	-9	-7	-1	1	13	-18
Cc1ccccc1N1C(=O)c2sc3nc4c(c(=O)n3c2C1=O)CCC4	-11	-15	.	.	5	-28
COC(=O)c1cc(C(=O)N2CCOCC2)cc([N+](=O)[O-])c1	-21	11	-15	3	77*	8
O=[N+]([O-])c1ccc2nonc2c1Nc1cccc(F)c1	3	-6	-8	-2	25	-8
COc1ccccc1N1CCN(C(=O)CCCN2C(=O)c3cccc4cccc(c34)C2=O)CC1	-18	-21	50*	16	19	-38
COc1cc(CNc2nccn3ccnc23)cc(OC)c1	.	.	-9	4	.	.
O=C(Nc1ccc2c(c1)OCO2)c1cc(-c2cccc(O)c2)on1	1	6	-3	4	53	3
